Compound activity as filed in PubChem.
Vif imaging = blocks HIV Vif function | inhibition, % at 7.49 µM | HEK293T cells, Vif self-association by quenched fluorescence, imaging, 24 h | hit rate 0.35% among 340,000; in the data active means inhibition above about 50%, passing the limit was not always enough; inconclusive means no clear call, values can overlap the other calls; inactive means below about 31%
Rce1 inh = blocks yeast Ras-converting enzyme. Q03530. yeast membranes, quenched prenylated peptide cleavage fluorescence. calls only. hit rate 0.27% among 290,000;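 active means fall in fluorescence gain of 50% or more versus controls, with final raw signal at or below 3038400; inconclusive means same 50% fall but final raw signal above 3038400; inactive means fall in fluorescence gain under 50%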;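 further: plate controls were neutral control wells for no effect and wells lacking membranes for full effect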
Target sequence (Q03530 whole entry, looked up): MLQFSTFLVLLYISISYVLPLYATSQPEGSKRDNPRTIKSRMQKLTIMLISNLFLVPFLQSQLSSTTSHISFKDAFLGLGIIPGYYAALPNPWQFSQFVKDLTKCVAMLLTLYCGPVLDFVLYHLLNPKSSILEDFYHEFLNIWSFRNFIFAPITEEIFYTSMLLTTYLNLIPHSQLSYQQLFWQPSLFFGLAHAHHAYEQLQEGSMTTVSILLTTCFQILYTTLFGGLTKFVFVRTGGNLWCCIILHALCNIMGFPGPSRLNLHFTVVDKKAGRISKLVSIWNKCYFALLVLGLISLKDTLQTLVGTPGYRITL
Runt-SMMHC FRET = blocks binding of human RUNX1 Runt domain to CBFb-SMMHC | Q01196+Q13951 | Cerulean-Runt/Venus-CBFb-SMMHC FRET ratio 530/480, 1 h | inhibition, % at 20 µM | hit rate 0.74% among 220,000 | AID 1434;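 active means mean inhibition across duplicate retests at 20 µM reaching about 50%, limit read from the data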;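 further: 0% = DMSO wells and 100% = wells with excess untagged CBFb-SMMHC; inhibitors lower the FRET ratio by blocking Runt binding to CBFb-SMMHC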
Runt-CBFb FRET = inhibitors of human RUNX1 Runt domain binding to CBFb. inhibition, % at 20 µM. Cerulean-Runt/Venus-CBFb FRET ratio 530/480, 1 h. hit rate 0.46% among 220,000. Q01196+Q13951. AID 1496;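 active means inhibition over about 50% at 20 µM in the single-dose screen, limit read from the data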;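 further: 0% = DMSO wells and 100% = excess unlabeled CBFb competitor control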
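System: Cerulean-labeled Runt domain protein | Quantity: 100 nM of each labeled protein | Schedule: 1 h compound exposure, room temperature | Detection: Fluorescence energy transfer, 422 nm excitation, 530/480 nm emission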
RanGTP-Imp inh = inhibitors of RanGTP-importin-beta interaction, primary screen, biochemical, FRET, CFP-Ran, YFP-importin-beta, homogeneous; hit rate 1.1% among 300,000; inhibition, % (concentration not given with the values); cell-free CFP-Ran/YFP-importin-beta FRET ratio;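 active means more than half of the replicate wells show a fall in the fluorescence ratio signal beyond about 16%, limit read from the data, passing the limit was not always enough; inconclusive means exactly half of the replicate wells pass the set limit; inactive means fewer than half of replicates pass the limit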;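 further: 0% = DMSO wells and 100% = Ran loaded with GDP instead of GTP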
* = called active by the depositor. This is a sample that favours compounds with a hit; in the whole collection about 1.7% have one here.

Screening Cc1cccn2c(=O)c3cc(C(=O)NC4CCCCC4)c(=N)n(CCN4CCOCC4)c3nc12 returned Vif imaging -5, Rce1 inh inactive, Runt-SMMHC FRET 128*, Runt-CBFb FRET 97* and RanGTP-Imp inh 113*.
Screening CCc1ccccc1N1CSC2=C(C#N)C(c3cc(OC)c(OC)cc3OC)CC(=O)N2C1 (stereo unspecified) returned Vif imaging -1, Rce1 inh inactive, Runt-SMMHC FRET 48, Runt-CBFb FRET 32 and RanGTP-Imp inh -112.
For CCc1c(C)c2ccc(O)c(CN3CCCC3)c2oc1=O the results were Vif imaging -6, Rce1 inh inconclusive and RanGTP-Imp inh 11.
`Cc1ccc(S(=O)(=O)CC(=O)N2CCN(c3ccccc3F)CC2)cc1` gave Vif imaging -7, Rce1 inh active and RanGTP-Imp inh 3.
CN1/C(=C/C(=O)c2ccc(Cl)cc2)Sc2cc3c(cc21)OCO3 was read as Vif imaging -2, Rce1 inh inactive, Runt-SMMHC FRET -79, Runt-CBFb FRET -56 and RanGTP-Imp inh 36*.
CN(Cc1ccccc1)C(=O)c1ccc(S(=O)(=O)N(C)c2ccccc2)cc1 was read as Vif imaging 0.
COc1ccc(-n2c(=O)cc(N3CCN(Cc4ccccc4)CC3)[nH]c2=O)cc1 was read as Rce1 inh inactive, Runt-SMMHC FRET -1 and RanGTP-Imp inh inconclusive.
For COc1ccccc1OCC(=O)Nc1ccc(S(=O)(=O)N2CCCC2)cc1 the results were Vif imaging 76*, Rce1 inh inactive and RanGTP-Imp inh -3.
`N#Cc1c(N)n(CCNC(=O)c2ccccc2)c2nc3ccccc3nc12` gave Vif imaging -11, Rce1 inh inactive, Runt-SMMHC FRET 76*, Runt-CBFb FRET 111* and RanGTP-Imp inh 58*.
`O=C(Nc1ccc2nc(-c3cccs3)c(-c3cccs3)nc2c1)N1CCOCC1` gave Vif imaging -9, Rce1 inh inactive, Runt-SMMHC FRET 62*, Runt-CBFb FRET 41 and RanGTP-Imp inh 96*.
CC1CCN(Cc2cc(=O)oc3cc4c(cc23)CCCC4)CC1 was read as Vif imaging -3, Rce1 inh inactive, Runt-SMMHC FRET 0, Runt-CBFb FRET -2 and RanGTP-Imp inh inconclusive.
`CN(C)S(=O)(=O)N1CCN(S(=O)(=O)N2CCOCC2)CC1` gave Vif imaging -3, Rce1 inh inactive, Runt-SMMHC FRET 0, Runt-CBFb FRET 2 and RanGTP-Imp inh 0.
For O=C(NC(C(=O)N/N=C/c1c2ccccc2cc2ccccc12)c1n[nH]c(=O)c2ccccc12)c1ccccc1 (stereo unspecified) the results were Rce1 inh inactive, Runt-SMMHC FRET 8, Runt-CBFb FRET 1 and RanGTP-Imp inh 97*.
Screening CCOC(=O)c1cc2c(=O)n3ccccc3nc2n(C(C)C)c1=NC(=O)c1c(-c2c(F)cccc2Cl)noc1C returned Vif imaging 2, Rce1 inh inactive, Runt-SMMHC FRET 63*, Runt-CBFb FRET 101* and RanGTP-Imp inh 90*.
For COc1ccc(OC)c(C2CC(=O)C(C)C(c3cc(OC)ccc3OC)N2)c1 (stereo unspecified) the results were Rce1 inh inactive, Runt-SMMHC FRET -1, Runt-CBFb FRET 2 and RanGTP-Imp inh 11.
For CN(C)S(=O)(=O)c1cccc(NC(=S)N/N=C/c2cccc(O)c2)c1 the results were Vif imaging 2, Rce1 inh inactive, Runt-SMMHC FRET 2, Runt-CBFb FRET 3 and RanGTP-Imp inh -2.
For N#Cc1c(-c2ccc(Cl)cc2)c(-c2ccc(Cl)cc2)nn(CCOC(=O)CCC(=O)O)c1=O the results were Vif imaging -11.
Screening CCC(C)/C=C/C1=CC2=C(Cl)C(=O)C3(C)OC(=O)C(C(=O)C(C)C(C)O)C3C2=CO1 (stereo unspecified) returned Vif imaging -14, Rce1 inh inactive, Runt-SMMHC FRET 85*, Runt-CBFb FRET 12 and RanGTP-Imp inh 88*.
CCOC(=O)c1c(C)n(C)c2ccc(OC(=O)c3ccco3)cc12 was read as Vif imaging 20, Rce1 inh inactive, Runt-SMMHC FRET 0, Runt-CBFb FRET -2 and RanGTP-Imp inh 0.
`CC(OC(=O)/C(C#N)=C/c1ccc(N(C)C)cc1)C(=O)N(C)Cc1ccccc1` (stereo unspecified) gave Vif imaging -12, Rce1 inh inactive and RanGTP-Imp inh 81*.
Screening CC(C)(CNC(=O)c1cccc(S(=O)(=O)Nc2ccc(Br)cc2)c1)N1CCOCC1 returned Vif imaging -10, Rce1 inh inactive and RanGTP-Imp inh 1.
For CCN1CCc2c(sc(NC(=O)C3COc4ccccc4O3)c2C(N)=O)C1 (stereo unspecified) the results were Vif imaging 6, Rce1 inh inactive and RanGTP-Imp inh 153*.
Screening CCCN1CCC(NC(=O)Cc2cccc(C)c2)CC1 returned Vif imaging 0, Rce1 inh inactive and RanGTP-Imp inh -4.
O=C(c1ccc(Br)cc1)N1CCN(Cc2ccccc2)CC1 was read as Vif imaging 0, Rce1 inh inactive and RanGTP-Imp inh -2.
For CCc1cc2c3c(c(=O)oc2cc1OC(C)C(=O)O)CCCC3 (stereo unspecified) the results were Vif imaging 2, Rce1 inh inactive and RanGTP-Imp inh -1.
`Cc1ccc(S(=O)(=O)N2CCN(C(=O)CCC(=O)NCc3cccc(C(F)(F)F)c3)CC2)cc1` gave Vif imaging -7, Rce1 inh inactive and RanGTP-Imp inh -1.
OC(c1ccc(-c2ccccc2)cc1)c1ncc(-c2cccc(F)c2)[nH]1 (stereo unspecified) was read as Vif imaging -4.
For COc1ccc(/C=N/Nc2ncnc3c2[nH]c2ccc(C)cc23)c(OC)c1OC the results were Vif imaging -6, Rce1 inh inactive, Runt-SMMHC FRET 2, Runt-CBFb FRET -5 and RanGTP-Imp inh 3.
Screening CN(CC(=O)Nc1ccc(S(=O)(=O)N2CCCC2)cc1)Cc1c(F)cccc1Cl returned Vif imaging 2, Rce1 inh inactive, Runt-SMMHC FRET -3, Runt-CBFb FRET -2 and RanGTP-Imp inh 0.
`CCOC(=O)COc1ccc(S(=O)(=O)c2ccc(OCC(=O)OCC)cc2)cc1` gave Vif imaging 120*, Rce1 inh inactive, Runt-SMMHC FRET 1, Runt-CBFb FRET 0 and RanGTP-Imp inh -1.
CCc1c(C)c(C#N)c2nc3ccccc3n2c1NCc1ccco1 was read as Vif imaging -9, Rce1 inh inactive, Runt-SMMHC FRET 72*, Runt-CBFb FRET 21 and RanGTP-Imp inh inconclusive.
Nc1c(S(=O)(=O)c2cccs2)c2nc3ccccc3nc2n1CC1CCCO1 (stereo unspecified) was read as Runt-SMMHC FRET 18 and Runt-CBFb FRET 7.
For CN1c2ccsc2C(O)=C(C(=O)Nc2ccccc2)S1(=O)=O the results were Vif imaging -5, Rce1 inh inactive, Runt-SMMHC FRET 24, Runt-CBFb FRET 5 and RanGTP-Imp inh -4.
`CCOC(=O)c1cc2c(=O)n3ccccc3nc2n(CC2CCCO2)c1=NC(C)=O` (stereo unspecified) gave Vif imaging 5, Runt-SMMHC FRET 59*, Runt-CBFb FRET 42 and RanGTP-Imp inh 71*.
C[C@H](Cc1ccccc1)Nc1ncnc2c1ncn2[C@@H]1O[C@H](CO)[C@@H](O)[C@H]1O was read as Vif imaging 65*.
